Data on eleven compounds can be found in ChEMBL document CHEMBL4311979, “Structural isomers of cinnamic hydroxamic acids block HCV replication via different mechanisms” (Eur J Med Chem, 2019).

The target of series [1] is T1, Protein deacetylase HDAC6 (Homo sapiens) (UniProt Q9UBN7).
T1 sequence (whole entry): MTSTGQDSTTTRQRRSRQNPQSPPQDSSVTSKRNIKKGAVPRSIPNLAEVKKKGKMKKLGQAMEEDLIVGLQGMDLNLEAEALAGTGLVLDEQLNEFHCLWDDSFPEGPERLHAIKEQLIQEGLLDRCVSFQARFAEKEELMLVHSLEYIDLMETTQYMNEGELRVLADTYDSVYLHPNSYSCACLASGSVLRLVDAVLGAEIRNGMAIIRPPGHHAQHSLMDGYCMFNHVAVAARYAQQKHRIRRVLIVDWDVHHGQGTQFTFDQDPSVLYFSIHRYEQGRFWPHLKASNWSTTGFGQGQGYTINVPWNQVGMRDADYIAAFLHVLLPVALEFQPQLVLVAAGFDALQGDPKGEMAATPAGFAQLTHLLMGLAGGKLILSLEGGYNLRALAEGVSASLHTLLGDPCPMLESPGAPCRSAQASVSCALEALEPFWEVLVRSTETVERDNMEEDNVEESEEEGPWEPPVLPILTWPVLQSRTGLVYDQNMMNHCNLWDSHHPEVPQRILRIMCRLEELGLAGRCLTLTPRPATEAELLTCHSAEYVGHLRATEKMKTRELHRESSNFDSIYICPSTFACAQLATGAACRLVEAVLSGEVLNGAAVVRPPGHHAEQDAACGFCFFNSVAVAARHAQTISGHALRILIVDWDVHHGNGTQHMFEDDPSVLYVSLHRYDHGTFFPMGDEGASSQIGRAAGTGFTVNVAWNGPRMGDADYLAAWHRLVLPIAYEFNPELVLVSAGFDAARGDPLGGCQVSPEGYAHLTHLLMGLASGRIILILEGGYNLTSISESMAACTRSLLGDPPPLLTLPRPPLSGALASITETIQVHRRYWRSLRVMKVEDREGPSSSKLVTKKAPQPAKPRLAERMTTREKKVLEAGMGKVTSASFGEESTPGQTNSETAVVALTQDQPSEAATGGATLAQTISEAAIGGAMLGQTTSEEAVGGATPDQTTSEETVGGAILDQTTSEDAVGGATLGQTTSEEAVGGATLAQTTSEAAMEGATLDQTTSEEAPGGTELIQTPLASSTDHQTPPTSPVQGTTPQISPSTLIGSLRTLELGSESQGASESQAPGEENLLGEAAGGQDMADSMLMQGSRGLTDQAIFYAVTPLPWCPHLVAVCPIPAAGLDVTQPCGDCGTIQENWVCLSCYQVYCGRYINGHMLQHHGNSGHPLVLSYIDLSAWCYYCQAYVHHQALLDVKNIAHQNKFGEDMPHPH
Nature of the series: Inhibition of HDAC6 in human HuH7-luc/neo cells assessed as ratio of alphaTubK40ac content to the content of unmodified alpha-tubulin at 0.3 uM incubated for 24 hrs by Western blot analysis relative to control. It counts as cell-based. The gist of the method:
(§1)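 Huh7-luc/neo cells were dosed after 24 h at 40-50% monolayer and exposed to compound for 24 h at 37 °C in 5% CO2. For α-tubulin and SMC3, cells were PBS-washed and lysed. Histone H3 was acid-extracted: TEB buffer with 0.5% Triton X-100, then 0.2 M HCl overnight at 4 °C, then neutralized. Western blots were blocked in 5% milk/PBST with overnight primary antibody at 4 °C. Values are acetylated/total normalized ratios versus control.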

The target of series [2] is T2, Histone deacetylase 1/2/3 (Homo sapiens) (UniProt Q13547+O15379+Q92769). In words: Inhibition of HDAC1/2/3 in human HuH7-luc/neo cells assessed as ratio of H3K9/14ac content to the content of unmodified histone H3 at 3 uM incubated for 24 hrs by Western blot analysis relative to control. In kind it is cell-based. The procedure, abridged:
as §1
In general terms: A western blot detects proteins with antibodies after separation by electrophoresis.

In series [3] the target is T1, Protein deacetylase HDAC6 (Homo sapiens). Nature of the series: Inhibition of HDAC6 in human HuH7-luc/neo cells assessed as ratio of alphaTubK40ac content to the content of unmodified alpha-tubulin at 1 uM incubated for 24 hrs by Western blot analysis relative to control. It counts as cell-based. The gist of the method: as §1
Series [4] is described as follows: Cytotoxicity against human HuH7 cells assessed as reduction in cell viability incubated for 3 days by MTT assay. It counts as cell-based, Huh-7. The gist of the method:
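Huh7 cells were reseeded and dosed over a range of concentrations after 24 h (30-40% monolayer). Incubation was three days at 37 °C in 5% CO2, and viability was read by MTT. CC50 is the mean and standard deviation of at least six independent experiments.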
On the technique in general: Formazan colour is commonly taken as a measure of viable cells.

Series [5] is described as follows: Therapeutic index, ratio of CC50 for human HuH7 cells to EC50 for HCV infected in human HuH7-luc/neo cells. It counts as toxicity, cell-based. The settings on record: HuH7 cells (CC50) and HCV-infected HuH7-luc/neo cells (EC50).
The subject of the next series is Hepatitis C virus. In words: Antiviral activity against HCV infected in human HuH7-luc/neo cells assessed as inhibition of viral replicon propagation incubated for 3 days by luciferase reporter gene assay. It counts as functional, organism-based, Hepacivirus hominis. Conditions: 72 h. The procedure, abridged:
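Huh7-luc/neo cells carrying a full-length HCV replicon with a luciferase gene. Cells were reseeded without G418 and dosed at 30-40% monolayer (48 h) over a range of concentrations. Incubation was 72 h at 37 °C in 5% CO2. Cells were then PBS-washed and lysed, and luciferase chemiluminescence was read. EC50 is the mean and standard deviation of at least four independent experiments.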

For series [6], the target named is T2, Histone deacetylase 1/2/3 (Homo sapiens). In words: Inhibition of HDAC1/2/3 in human HuH7-luc/neo cells assessed as ratio of H3K9/14ac content to the content of unmodified histone H3 at 1 uM incubated for 24 hrs by Western blot analysis relative to control. It counts as cell-based. The procedure, abridged:
as §1

Series [7] concerns the target T1, Protein deacetylase HDAC6 (Homo sapiens). In words: Inhibition of HDAC6 in human HuH7-luc/neo cells assessed as ratio of alphaTubK40ac content to the content of unmodified alpha-tubulin at 3 uM incubated for 24 hrs by Western blot analysis relative to control. In kind it is cell-based. The gist of the method:
as §1

For series [8], the target named is T3, Histone deacetylase 8 (Homo sapiens) (UniProt Q9BY41).
T3 sequence (whole entry): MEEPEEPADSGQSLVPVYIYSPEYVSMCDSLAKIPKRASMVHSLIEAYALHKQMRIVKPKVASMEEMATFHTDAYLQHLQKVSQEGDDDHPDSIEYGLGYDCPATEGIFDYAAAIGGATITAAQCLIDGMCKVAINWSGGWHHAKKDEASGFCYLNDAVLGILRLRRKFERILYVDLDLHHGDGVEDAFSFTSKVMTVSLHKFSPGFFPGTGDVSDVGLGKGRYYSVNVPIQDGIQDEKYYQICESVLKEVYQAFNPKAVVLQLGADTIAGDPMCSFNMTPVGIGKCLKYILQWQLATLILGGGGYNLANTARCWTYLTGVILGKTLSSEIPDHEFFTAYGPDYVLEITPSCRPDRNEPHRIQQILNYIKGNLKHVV
Nature of the series: Inhibition of HDAC8 in human HuH7-luc/neo cells assessed as ratio of SMC3K105/106ac content to the content of unmodified SMC3 at 10 uM incubated for 24 hrs by Western blot analysis relative to control. In kind it is cell-based. The gist of the method: as §1

Series [9] addresses T3, Histone deacetylase 8 (Homo sapiens). Nature of the series: Inhibition of HDAC8 in human HuH7-luc/neo cells assessed as ratio of SMC3K105/106ac content to the content of unmodified SMC3 at 3 uM incubated for 24 hrs by Western blot analysis relative to control. In kind it is cell-based. The procedure, abridged: as §1
In series [10] the target is T2, Histone deacetylase 1/2/3 (Homo sapiens). In words: Inhibition of HDAC1/2/3 in human HuH7-luc/neo cells assessed as ratio of H3K9/14ac content to the content of unmodified histone H3 at 0.3 uM incubated for 24 hrs by Western blot analysis relative to control. In kind it is cell-based. The procedure, abridged:
as §1

In the case of `COc1ccc(/C=C/C(=O)NO)cc1`, the fold change (FC) in series [1] worked out at 0.55; in [2] it was 1.85; in [3], 3.57; in [6], 1.35; in series [7], 5.1. In [4], the CC50 – broadly, the concentration giving 50% cytotoxicity – at 72 h is 15 µM. Moreover, the selectivity ratio in [5] stood at 27. In addition, the EC50 (in general, the midpoint of the concentration-response curve) with Hepatitis C virus is 0.56 µM.
For `O=C(/C=C/c1ccc(OCc2ccccc2)cc1)NO`, the fold change (FC) in series [1] was determined as 1.63; in series [2], 4.83; in [3], 4.92; in series [8] it was 0.67; in series [6], 4.23; in [9] it was 0.93. Also, in series [7], the fold change (FC) amounted to 8.86. For the same compound, the CC50 at 72 h in series [4] amounted to 9.9 µM. In addition, the selectivity ratio in [5] was 240. For the same compound, in the series on Hepatitis C virus, the concentration giving a half-maximal response (EC50) worked out at 0.042 µM.
Consider `COc1cccc(/C=C/C(=O)NO)c1`, for which the fold change (FC) in series [2] came to 1.69; in series [3] it was 2.13; in series [6], 1.45; in [7], 3.3. Also, the CC50 at 72 h in series [4] is 17 µM. The selectivity ratio in [5] was 30. In the series on Hepatitis C virus, the EC50 worked out at 0.57 µM.
`O=C(/C=C/c1ccc(Oc2ccccc2)cc1)NO`: the fold change (FC) is 1.53 in series [10]; 2.09 in series [1]; 2.58 in series [2]; 2.22 in series [3]; 0.73 in series [8]; 1.69 in [6]. Besides, the fold change (FC) in [9] was found to be 0.83; in series [7], 2.58. In addition, the CC50 at 72 h in series [4] was found to be 20 µM. Moreover, in series [5], the selectivity ratio worked out at 370. Further, the EC50 in the series on Hepatitis C virus is 0.054 µM.
Take `O=C(/C=C/c1cccc(OCc2ccccc2)c1)NO`: the fold change (FC) in series [2] stood at 14.1; in [3], 7.34; in series [8] it was 0.83; in series [6] it was 8.42; in series [9] it was 0.82; in [7] it was 10.6. Further, the CC50 at 72 h in series [4] amounted to 6.6 µM. Besides, the selectivity ratio in series [5] amounted to 37. Besides, the EC50 in the series on Hepatitis C virus was 0.18 µM.
As to `O=C(/C=C/c1ccc(OCCOc2ccccc2)cc1)NO`, the fold change (FC) worked out at 4.04 in [10]; 0.86 in [1]; 15.4 in series [2]; 3.73 in series [3]; 1.13 in series [8]; 11.2 in [6]. In addition, the fold change (FC) in series [9] turned out to be 0.84; in series [7], 6.35. Also, the CC50 at 72 h in [4] stood at 5.7 µM. In addition, the selectivity ratio in series [5] was 91. The EC50 in the series with Hepatitis C virus turned out to be 0.063 µM.
As for `O=C(/C=C/c1cccc(OCCOc2ccccc2)c1)NO`, the fold change (FC) in series [2] was 20.2; in series [3], 3.33; in [8], 1.44; in series [6], 7.5; in series [9], 0.89; in [7], 7.72. For the same compound, the CC50 at 72 h in [4] came to 6 µM. Further, the selectivity ratio in series [5] worked out at 55. Moreover, in the series with Hepatitis C virus, the EC50 came to 0.11 µM.
Consider `O=C(/C=C/c1cccc(OCCc2ccccc2)c1)NO`, for which the fold change (FC) worked out at 11.2 in series [2]; 3.53 in series [3]; 0.58 in series [8]; 8.55 in [6]; 0.7 in series [9]; 4.34 in series [7]. In series [4], the CC50 at 72 h came out at 12 µM. The selectivity ratio in series [5] was 41. The EC50 with Hepatitis C virus was determined as 0.3 µM.
As to `O=C(/C=C/c1ccc(OCCc2ccccc2)cc1)NO`, the fold change (FC) in series [10] stood at 4.3; in [1] it was 0.52; in [2], 9.6; in series [3] it was 0.5; in [8], 0.41; in series [6] it was 9. Also, the fold change (FC) in [9] was determined as 0.52; in series [7] it was 2.55. The 50% cytotoxic concentration (CC50) at 72 h in series [4] stood at 16 µM. In addition, in series [5], the selectivity ratio was 120. In the series on Hepatitis C virus, the EC50 was determined as 0.13 µM.
For `COc1ccccc1/C=C/C(=O)NO`, the fold change (FC) in [2] is 1.56; in [3] it was 0.75; in series [6] it was 1.16; in series [7], 1.45. Moreover, in [4], the CC50 at 72 h stood at 30 µM. For the same compound, in series [5], the selectivity ratio was 27. Further, in the series on Hepatitis C virus, the EC50 turned out to be 1.1 µM.
With `O=C(/C=C/c1cccc(Oc2ccccc2)c1)NO`, the fold change (FC) in [10] came to 1.27; in [1] it was 1.54; in [2] it was 1.9; in [3], 2.58; in [8], 1.02; in [6], 1.75. In addition, the fold change (FC) came to 0.54 in series [9] and 3.79 in series [7]. For the same compound, in series [4], the CC50 at 72 h is 20 µM. Also, the selectivity ratio in [5] was 50. Besides, the EC50 with Hepatitis C virus came to 0.4 µM.
